ChEMBL document CHEMBL4513216, “Probing the Open Global Health Chemical Diversity Library for Multistage-Active Starting Points for Next-Generation Antimalarials” (ACS Infect Dis, 2020)

Experiment: Toxicity liver stage against HepG2, at 10uM
Type: cell-based
Parameters: test concentration 10 uM, cell line HepG2-A16-CD81EGFP
Conditions: human, HepG2-A16-CD81EGFP cells; read-out: INHIBITION
In short: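 Uninfected HepG2-A16-CD81EGFP cells, 3 × 10^3 per well, 1536-well, plated on prespotted compound at 10 μM final, parasite-free screening media added to match infected plates; puromycin 10 μM positive, DMSO 0.5% negative; run in parallel with 48 h PbLuc assay at 37 °C, 5% CO2; viability by CellTiter-Glo luminescence, normalized to controls.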

Row | Structure (SMILES) | cytotoxicity at 10 µM [%]
1 | OCc1ccc(OCC(F)(F)F)cc1 | -11.9
2 | O=C(C1CCOCC1)N1C[C@@H](F)[C@@H](OCc2nc3cc(F)ccc3[nH]2)C1 | -9.9
3 | O=C(NC[C@H]1OC[C@@H](NCc2ccccn2)[C@@H]1O)c1ccc(F)cc1 | -2.65
4 | CO[C@@H]1CN(C)S(=O)(=O)[C@@]12CCN(Cc1ccccc1)C2 | 3.02
5 | COCCOC(=O)N1CCN2C[C@@H](CO)[C@H](c3ccccc3)[C@H]2C1 | 3.44
6 | COC(=O)CCC(=O)N(Cc1ccc2cc[nH]c2c1)C1CC1 | -3.4
7 | Cc1nn(C2CCS(=O)(=O)C2)c(C)c1CC(=O)NCc1ccccc1Cl (stereo unspecified) | -0.178
8 | CCOc1ccc(NC(=O)Nc2cnc(N3CCOCC3)nc2)cc1 | -11.4
9 | O=C1COc2ccc(Cl)cc2CN1CC1CC1 | -9.2
10 | CCN1CC2(CCCCN2C(=O)c2ccsc2)CC1=O (stereo unspecified) | 5.97
11 | COc1ccc(CN2CCO[C@H]3CN(C(C)=O)CC[C@H]3C2=O)cc1 | -138
12 | CS(=O)(=O)N1CC[C@@H]2OC(COCC(=O)N3CCCC3)CC[C@@H]21 (stereo partly specified) | 1.56
13 | COc1nn(C)c2c1CCCN(C(=O)c1ccc(C)c(F)c1)C2 | 8.21
14 | Cn1cc(C[C@H]2[C@H](O)CCN2C(=O)C2CCCC2)cn1 | -3.49
15 | CN(Cc1cn2c(n1)CN(C(=O)C1CCOCC1)CC2)Cc1ccco1 | -1.46
16 | CCNC(=O)c1cc(OC)c2cc(F)cc(C)c2n1 | -3.42
17 | O=S(=O)(C1CC1)N1CCC2(COCc3cnc(N4CCOCC4)nc32)C1 (stereo unspecified) | -5.44
18 | O=C(NCCN1CCOCC1)c1ccn(COc2ccc(F)cc2)n1 | 6.17
19 | CCc1noc(C2CCCCN2C(=O)c2cccnc2)n1 (stereo unspecified) | 8.52
20 | CC(=O)N1CCCC(c2ccnc(Nc3cnccn3)c2)C1 (stereo unspecified) | 9.37
21 | CCS(=O)(=O)N1CCCC(n2nnn(-c3ccccc3)c2=O)C1 (stereo unspecified) | 2.65
22 | CS(=O)(=O)c1cncnc1C1CCCN(C(=O)Nc2ccccc2F)C1 (stereo unspecified) | -0.675
23 | Cc1nonc1CN(C)Cc1cnn(-c2ccc(Cl)cc2)c1 | -16.3

Row | Structure (SMILES) | cytotoxicity at 10 µM [%]
24 | COc1ccccc1-c1cc(C(=O)N(C)C)c2cnn(C)c2n1 | 10.6
25 | Cc1cc(-n2c(C)cn(CN(C)CC3CC3)c2=O)no1 | -2.95
26 | COCCC1(C(=O)NCCc2nncn2C2CC2)CCC1 | -9.22
27 | Cc1noc(CCNC(=O)c2ccc(Br)c(S(=O)(=O)N(C)C)c2)n1 | 6.45
28 | COc1cccc(F)c1C(C)NC(=O)NCc1cnc(C)s1 (stereo unspecified) | -4.94
29 | O=C(c1cscn1)N(CCCO)S(=O)(=O)c1cccs1 | -11.3
30 | Cc1noc(C(C)C)c1C(=O)NCC1CCN(c2ccccc2)C1 (stereo unspecified) | -11.8
31 | Cc1nc(C)c(C(=O)N2Cc3cc(F)ccc3CC2C)o1 (stereo unspecified) | 6.07
32 | CCC(C)(NC(=O)CCN1CCOC1=O)C(=O)OC (stereo unspecified) | -16
33 | c1cc(CNCc2cccc3c2OCCO3)cc(Cn2cncn2)c1 | -1.54
34 | CC(C)(C)C(=O)NCCCc1nc2ccccc2[nH]1 | 5.68
35 | COC(=O)CCNC(=O)c1ccc(OCc2ccccc2)nc1 | 4.93
36 | OCCN(Cc1cccnc1)c1ccc(Br)cn1 | 21.4
37 | CCc1nc(CCNc2ncccc2C#N)sc1C | 15.4
38 | CC(CNC(=O)c1cccc(C#N)c1)N1CCc2ccccc21 (stereo unspecified) | -16.3
39 | Cc1cc(C)c(CNC(=O)N2CCC(N3CCNC3=O)CC2)c(C)c1 | -2.22
40 | CC(C)NC(=O)CCNC(=O)Nc1cnn(-c2ccccc2Cl)c1 | 1.75
41 | Cn1cccc1C(=O)OCCNC(=O)c1ccccc1 | 14.7
42 | CC(C)NC(=O)c1cccc(NC(=O)CCCc2nc(C(C)C)no2)c1 | 5.51
43 | Cc1cccc(CNC2CCN(CCc3ccncc3)CC2)c1C | -9.04
44 | Cc1nn(C)c(C)c1OCC(=O)NCc1cccc(CO)c1 | -7.73
45 | CN(C)C(=O)Cn1cc(C(=O)NCCc2cccc(Cl)c2Cl)nn1 | -1.42
46 | CCc1nnc2n1CCN(C(=O)c1ccc3c(c1)nnn3C)C2 | -4.68

Row | Structure (SMILES) | cytotoxicity at 10 µM [%]
47 | CCOc1ccccc1NC(=O)N(CCO)Cc1ccsc1 | 0.633
48 | N#Cc1cccc(NC(=O)N2CCCC(N3CCCC3=O)C2)c1 (stereo unspecified) | 7.92
49 | CC(C)NC(=O)NCCCOC1CCOCC1 | -17
50 | O=C(Nc1ccccc1)NC1CCN(C2CCOC2)CC1 (stereo unspecified) | 7.76
51 | Cc1[nH]ccc1C(=O)N(Cc1ccc(O)cc1)CC1CC1 | 6.99
52 | O=C(CC1CCCO1)NCCc1ccccc1Br (stereo unspecified) | 5.63
53 | CC(C)(NC(=O)c1cnc(-c2ccccc2F)s1)C(N)=O | 6.96
54 | COc1ccccc1-c1csc(NC(=O)N2CCN(C)CC2C)n1 (stereo unspecified) | -3.24
55 | O=C(CCCNC(=O)Nc1ccc(F)cc1F)Nc1cn[nH]c1 | 9.19
56 | CCOCC(=O)NCC(C)(O)c1cc(C)oc1C (stereo unspecified) | 1.85
57 | Cc1cc(-c2nc(C3(NC(=O)OC(C)(C)C)CCC3)no2)on1 | 5.98
58 | CCN(c1ccc(C(=O)N(Cc2cnn(C)c2)C(C)C)cn1)C(C)C | 16.2
59 | Cc1noc(CCCC(=O)Nc2ncccc2Br)n1 | -15.7
60 | COc1ccccc1OCC(=O)Nc1ncccc1OC(F)F | 7.25
61 | O=C(C1CCOC1)N1C[C@@H]2CCN(C(=O)c3cscn3)[C@@H]2C1 (stereo partly specified) | -2.85
62 | Cc1nc(CN2C[C@@H]3CN(C(=O)CC(F)(F)F)C[C@@H]3C2=O)cs1 | -73.5
63 | O=C(CN1CCOCC1)N1CCC2(CCCN(C3CCOCC3)C2=O)C1 (stereo unspecified) | -129
64 | CN(Cc1ccc(-n2ccnc2)cc1)Cc1ncc[nH]1 | 3.69
65 | O=C(NCC1(O)CCCCC1)c1coc(COc2cccc(F)c2)n1 | -136
66 | CO[C@H]1COC[C@@H]1NC(=O)C1(Oc2ccc(Cl)cc2)CCNCC1 | -1.91
67 | Cc1ccccc1N1CC(C)N(Cc2ccc(C)c(F)c2F)CC1=O (stereo unspecified) | -1.66
68 | CC(C)Cc1noc(CN(C)c2cc(N(C)C)ncn2)n1 | -0.75
69 | Nc1nc(CCC(=O)N2C[C@@H](CN3CCCC3)C[C@H](CO)C2)n[nH]1 | -0.445

Row | Structure (SMILES) | cytotoxicity at 10 µM [%]
70 | Cc1ccc(C(=O)N2CCC3(CCC(=O)N(CC(C)O)C3)CC2)c(O)c1 (stereo unspecified) | 11
71 | CCC(CO)N(Cc1ccc(F)cc1)Cc1c(C)nn(C)c1Cl (stereo unspecified) | 8.64
72 | CC(NC1CCCC1)c1ccccc1-n1cccn1 (stereo unspecified) | 7.5
73 | Cc1cnn(C(C)C(=O)NCC2CCN(c3cnn(C)c(=O)c3)CC2)c1 (stereo unspecified) | 2.81
74 | Cc1cc2ccccc2n1CCC(=O)N1CCC[C@H]1C(N)=O | -0.338
75 | COc1cccc(N2CCN(C(=O)C(OC)c3ccccc3)CC2=O)c1 (stereo unspecified) | -0.693
76 | CC(C)Cc1cc(C(=O)NCC(O)CN2CCCCCC2)on1 (stereo unspecified) | -1.53
77 | Cc1nc(C)c(C)c(NCCSCc2[nH]cnc2C)n1 | 2.3
78 | CCc1cc(N(C)Cc2noc(C(C)C)n2)nc(N2CCOCC2)n1 | 0.515
79 | CN1CCN(C[C@@H]2CN(C(=O)NCC3CCCCC3)C[C@@H]2CO)CC1 | -9.18
80 | CCCSCC(=O)N1C[C@@H](NC(C)=O)[C@H](c2ccc(OC)cc2)C1 | 7.41
81 | CC(C)N1CCC(CC(=O)N2CCCCC2CCn2cccn2)CC1 (stereo unspecified) | -3.77
82 | CC(C)N(Cc1nccn1C)C(=O)c1cnc(O)cn1 | -1.82
83 | Cc1ccc(OC2(C(=O)NC(C)Cc3ccsc3)CCNCC2)cc1 (stereo unspecified) | -15.4
84 | CC(C)C(C)n1nccc1NC(=O)Cn1cnc2ccccc21 (stereo unspecified) | 10.8
85 | COc1ccc([C@@H]2CN(c3cnccn3)C[C@H]2N(C)C)cc1 | 6.55
86 | Cc1cc(C)c2nc(CN3CCC(CN)C3)cc(O)c2c1 (stereo unspecified) | -14.8
87 | Cc1ccc(C(=O)O)cc1-c1cccc(C(C)N(C)C)c1 (stereo unspecified) | -3.17
88 | CCC(=O)N1CCCC1c1nccnc1Nc1nc(C)cc(C)n1 (stereo unspecified) | 3.99
89 | Cc1cnn(C2CCCN(C(=O)Cc3cn4ccsc4n3)C2)c1 (stereo unspecified) | -4.89
90 | Cn1ccc(CN2CCCC2c2ccc3c(c2)OCCCO3)cc1=O (stereo unspecified) | -4.2
91 | Cc1csc(N2CCCN(C(=O)C3(C#N)CCCCC3)CC2)n1 | -2.45
92 | CCc1nc(C2CCCN2C(=O)c2ccc3c(c2)nc(C)n3C)no1 (stereo unspecified) | 3.54

Row | Structure (SMILES) | cytotoxicity at 10 µM [%]
93 | COc1ccccc1C(=O)NC(CC(=O)O)c1cccs1 (stereo unspecified) | -0.337
94 | COc1ccc(CN2CCCC2Cn2nc(C)nc2C)cc1F (stereo unspecified) | 2.89
95 | CC(CNCc1ccc2c(c1)n(C)c(=O)n2C)Oc1ccccn1 (stereo unspecified) | 6.27
96 | COCCN1CCn2c(CN(C)C(C)C)cnc2C1 | -2.92
97 | CCN1CCn2c(C)cnc2C12CCN(C(=O)c1cscn1)CC2 | 6.59
98 | COCCN1C[C@@H](C)[C@@]2(COCCN(C(=O)c3ccncc3)C2)C1 | 5.71
99 | CO[C@@H]1CC[C@H]2[C@H]1OCCN2Cc1ccc(F)c(F)c1 | 4.33
100 | COCCN1C[C@@H]2CN(Cc3ccoc3)CCC[C@]2(C(=O)O)C1 | -139
101 | O=C1CCCN1Cc1nnc2n1CCN(Cc1ccco1)CC2 | 3.39
102 | O=C(NCc1cn2c(n1)CN(Cc1ccccn1)CC2)C1CCC1 | 7.49
103 | O=C(NCc1ccccn1)[C@@H]1COC[C@H]2CN(c3ncccn3)C[C@H]21 | 7.31
104 | CN1CCN([C@@H]2CCN(C3CCOCC3)[C@H]2Cc2cnn(C)c2)CC1 | 5.07
105 | COc1ccc(CN2CCC3(CC2)CCN(CC(=O)N(C)C)C3=O)cc1 | -0.449
106 | COc1cccc(-c2c[nH]c(C3CCCN3)n2)c1 (stereo unspecified) | -4.91
107 | CNC(=O)c1cc2c(nc1NCC1CC1)CCN(S(C)(=O)=O)CC2 | 5.57
108 | COC[C@H]1CCC[C@]12CN(CCc1ccccc1)CCO2 | 4.34
109 | Cc1ccc(CN2Cc3nccn3CC(Cn3cncn3)C2)s1 (stereo unspecified) | -141
110 | CC1CCC(n2cc3nc(N)[nH]cc-3c2=O)CC1 (stereo unspecified) | -0.0237
111 | COCC(=O)NCC1CCC(c2nnc(-c3cccnc3)o2)CC1 (stereo unspecified) | -2.74
